Experimental data published in ChEMBL document CHEMBL1144395, “Design and synthesis of potent pyridazine inhibitors of p38 MAP kinase” (Bioorg Med Chem Lett, 2005).

Columns and labels:
[1] = system: THP-1; assay: Inhibitory concentration against TNF-alpha production in THP-1 cells; format: functional, cell-based; conditions: Homo sapiens
[2] = Inhibitory activity against mitogen-activated protein kinase p38; parameters: species or system Homo sapiens
[3] = Inhibitory activity against c-Jun N-terminal kinase 3 (JNK3); parameters: species or system Homo sapiens
[4] = system: Cell line; assay: Inhibitory concentration against LPS-induced release of TNF-alpha in human whole blood; format: functional, cell-based
[5] = organism: Mus musculus; assay: Effective dose against murine LPS challenge model; format: functional
In short: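 Oral dosing to BALB/c mice (n = 5) 1 h before intravenous LPS ([…]); blood taken 90 min after LPS, serum TNF-α measured by ELISA; % inhibition = [(vehicle control − compound)/(vehicle control)] × 100; ED50 derived from this inhibition.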

[6] = organism: Rattus norvegicus; assay: Effective dose against rat collagen-induced arthritis (CIA) model; format: functional

Row | IC50 [1] [nM] | Ki [2] [nM] | Ki [3] [nM] | IC50 [4] [nM] | Compound | ED50 [5] [mg/kg] | ED50 [6] [mg/kg]
1 | 661 | 65.9 | 211 |  | O=C(CO)N[C@H](CNc1cc(-c2ccncc2)c(-c2cccc3ccccc23)nn1)Cc1ccccc1 |  | 
2 | 63.6 | 29.7 | 650 | 547 | CC(C)C[C@H]1CN(c2cc(-c3ccncc3)c(-c3cccc4ccccc34)nn2)CCN1 |  | 
3 | 1290 | 709 | > 10000 |  | O=C(CNc1nccc(-c2cc(C3CCNCC3)nnc2-c2cccc(C(F)(F)F)c2)n1)c1ccccc1 |  | 
4 | 93.4 | 10.2 | > 10000 |  | CC(Nc1nccc(-c2cc(C3CCNCC3)nnc2-c2cccc(C(F)(F)F)c2)n1)c1ccc(F)cc1 (centres undefined) |  | 
5 | 5.5 | 9.2 | 81.5 |  | c1ccc(C[C@@H](CNc2cc(-c3ccncc3)c(-c3cccc4ccccc34)nn2)N2CCCC2)cc1 |  | 
6 | 251 | 179 | > 10000 |  | CC(N)(CNc1cc(-c2ccncn2)c(-c2cccc(C(F)(F)F)c2)nn1)Cc1ccccc1 (centres undefined) |  | 
7 | 1240 | 1770 | > 10000 |  | O=C(CNc1nccc(-c2cc(C3CCNCC3)nnc2-c2cccc(C(F)(F)F)c2)n1)c1ccc(F)cc1 |  | 
8 | 67.6 | 7.3 | 160 | 240 | c1ccc(C[C@H]2CN(c3cc(-c4ccncc4)c(-c4cccc5ccccc45)nn3)CCN2)cc1 | 1.28 | 2.7
9 | 40.2 | 56.2 | > 10000 | 1830 | N[C@H](CNc1cc(-c2ccncn2)c(-c2cccc(C(F)(F)F)c2)nn1)Cc1ccccc1 |  | 
10 | 21.5 | 2.1 | 2970 | 5850 | C[C@H](Nc1cc(-c2cc(C3CCNCC3)nnc2-c2cccc(C(F)(F)F)c2)ccn1)c1ccccc1 |  | 
11 | 552 | 31.8 | 72.5 |  | O=C(CO)N1CCN(c2cc(-c3ccncc3)c(-c3cccc4ccccc34)nn2)C[C@@H]1Cc1ccccc1 |  | 
12 | 5.3 | 1.6 | 1580 | 1560 | C[C@H](Nc1nccc(-c2cc(C3CCNCC3)nnc2-c2cccc(C(F)(F)F)c2)n1)c1ccccc1 |  | 
13 | 92.2 | 1.8 | 1060 | 948 | N[C@H](CNc1cc(-c2ccncc2)c(-c2cccc3ccccc23)nn1)Cc1ccc(F)cc1 |  | 
14 | 110 | 20.4 | 598 |  | CC(C)N[C@H](CNc1cc(-c2ccncc2)c(-c2cccc3ccccc23)nn1)Cc1ccccc1 |  | 
15 | 50.1 | 7 | 735 | 165 | N[C@H](CNc1cc(-c2ccncc2)c(-c2cccc3ccccc23)nn1)Cc1ccccc1 |  | 
